Reference: paper PMC3079392 (The Biochemical journal, 2008)
Entries after “also recorded” stand apart in the source; their conditions may differ. Like-named read-outs stand apart in the source and are kept apart here.

Columns and labels:
[1] = test system: phospho-PKB/Akt (Ser-473); experiment: Western blot of phospho-PKB/Akt; type: cell-based; conditions: 1 h; for Increase in PKB phosphorylation induced by siRNA to PTEN: MDA-MB-231 cells with PTEN siRNA, 1 μM; for Inhibition of PKB/Akt phosphorylation: MDA-MB-468 and BT549 cells (PTEN mutant), 0.5, 1 and 10 μM
[2] = test system: PKB/Akt (S473) and S6 (S235,236) phosphorylation; experiment: Western blot of PI3K signaling; type: cell-based; conditions: for Temporal inhibition of PKB/Akt and S6 phosphorylation: 1 μM, 1, 6 and 24 h
phospho-S6 = experiment: Phospho-S6 immunofluorescence, Cellomics arrayscan; type: cell-based; conditions: 1 μM; for Inhibition of S6 phosphorylation by immunofluorescence: 1 h; for S6 phosphorylation following treatment: Hs578t cells, up to 24 h
Summary of the method: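 Cells in 96-well plates; SKBr3 treated 18 h after plating with 1 μM test compound for 1 or 24 h, Hs578t for 24 h. Fixed in 4% paraformaldehyde 15 min, permeabilized in 0.2% Triton X-100 5 min, then blocked in 1% BSA 20 min. Anti-phospho-S6 1 h, fluorescent secondary 1 h, Hoechst. Cytoplasmic intensity (Hoechst-defined nuclear ring) measured on Cellomics ArrayScan, averaged over 200 cells; secondary-only control.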

breast cancer cell lines [3] = experiment: Cell number by counting Hoechst-stained nuclei; type: cell-based
Summary of the method: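 Cells plated in 96-well dishes; test compound added the next day, with medium and fresh compound replaced every 24 h, for 48 h (or 1 μM for 24, 48 and 72 h). Cells then fixed and permeabilized, and nuclei stained with Hoechst. Nuclei counted on a Cellomics ArrayScan reader.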

breast cancer cell lines [4] = experiment: Flow cytometry DNA content; type: cell-based; conditions: for Effects on DNA content: MCF10A, BT474, MDA-MB-231 and MDA-MB-468 cells; for Sub-G1 population (less than 2n DNA content): SKBR3 cells, 24 h
Summary of the method: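 Cells in 6-well plates (80% confluence) treated with test compound: SKBr3 at several concentrations for 24 h; others at 1 μM for 24, 48 or 72 h with fresh compound every 24 h. Adherent plus floating cells pooled and fixed in 70% ethanol. Stained with propidium iodide 10 μg/ml plus RNase A 0.1 mg/ml; 10,000 cells analysed by flow cytometry. Sub-G1 scored as <2n DNA content.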

breast cancer cell lines [5] = experiment: Flow cytometry DNA content with nocodazole protocol; type: cell-based
phospho-S6 (Ser-235,236) = experiment: Western blot of phospho-S6; type: cell-based; conditions: 1 h
Summary of the method: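 Cells in 6-well plates (80% confluence) exposed to test compound at 0.5, 1 or 10 μM for 1 h, then scraped into NP40 lysis buffer with phosphatase and protease inhibitors. Detected by HRP secondary and ECL; bands quantified densitometrically.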

110δ = conditions: cited from earlier work
p110α/p85α = conditions: read-out: In-vitro IC50 p110α/p85α; cited from earlier work
p110δ/p85α = conditions: read-out: In-vitro IC50 p110δ/p85α; cited from earlier work
[6] = cited from earlier work
[7] = MCF10A, BT474, SKBR3, BT20, T47D, MCF7 and HS578t, 0.5, 1 and 10 μM, 1 h
[8] = MDA-MB-468 cells, 0.5 and 1 μM, 48 h
[9] = five other cell lines, 0.5 and 1 μM, 48 h
[10] = MDA-MB-468 cells (PTEN mutant), 1 μM, nocodazole 70 ng/ml
[11] = mutant Ras cell lines MDA-MB-231 and Hs578t, 1 μM PI3K inhibitor, 100 nM rapamycin, nocodazole protocol
[12] = MDA-MB-231 cells, 0.5, 1 and 10 μM

Cc1cc([C@H](C)Nc2ccccc2)c2oc(N3CCOCC3)cc(=O)c2c1 [PIK-108]
Increase in PKB phosphorylation induced by siRNA to PTEN [1]: abrogated
Inhibition of PKB/Akt phosphorylation [1]: able to inhibit the phosphorylation of PKB/Akt
Inhibition of PKB/Akt and S6 phosphorylation [2, 7]: ineffective
Inhibition of S6 phosphorylation by immunofluorescence (phospho-S6; SKBr3 cells): only a minimal inhibition
Effect on cell number (breast cancer cell lines [3]; BT549 cells): did not exhibit these responses to cell number
Effect on cell number (breast cancer cell lines [3]; [8]): dose-dependent reduction in cell number
Effect on cell number (breast cancer cell lines [3]; [9]): broadly unaffected
Effects on DNA content (breast cancer cell lines [4]; 1 μM, 24, 48 and 72 h): Neither PI-103, TGX-286 or PIK-108 showed strong effects
G1 arrest (breast cancer cell lines [5]; [10]): G1 arrest was uniquely observed; also recorded: partial G1 arrest

CO[C@H]1C[C@@H]2CC[C@@H](C)[C@@](O)(O2)C(=O)C(=O)N2CCCC[C@H]2C(=O)O[C@H]([C@H](C)C[C@@H]2CC[C@@H](O)[C@H](OC)C2)CC(=O)[C@H](C)/C=C(\C)[C@@H](O)[C@@H](OC)C(=O)[C@H](C)C[C@H](C)/C=C/C=C/C=C/1C [rapamycin]
Inhibition of S6 phosphorylation (phospho-S6 (Ser-235,236); WT Ras cell lines BT-474 and BT20): sufficient to fully inhibit S6 phosphorylation
Inhibition of S6 phosphorylation (phospho-S6 (Ser-235,236); mutant Ras MDA-MD-231 cell line): residual phosphorylation of S6
G1 arrest (breast cancer cell lines [5]; all cells expressing WT Ras, 100 nM rapamycin, nocodazole protocol): caused a G1 arrest (to varying degrees)
G1 arrest (breast cancer cell lines [5]; [11]): ineffective at causing a G1 arrest

N#CC(=C(/N)Sc1ccccc1N)/C(C#N)=C(/N)Sc1ccccc1N [U0126]
G1 arrest (breast cancer cell lines [5]; all cell lines examined, 10 μM U0126, nocodazole protocol): caused a G1 arrest in all cell lines examined

Cc1ccc([N+](=O)[O-])cc1S(=O)(=O)N(C)/N=C/c1cnc2ccc(Br)cn12 [PIK-75]
Inhibition of S6 phosphorylation (phospho-S6 (Ser-235,236); [12]): still sensitive
Temporal inhibition of PKB/Akt and S6 phosphorylation ([2]; BT549 cells): transient inhibition
Inhibition of PKB/Akt and S6 phosphorylation [2, 7]: equipotent
Temporal inhibition of PKB/Akt and S6 phosphorylation ([2]; T47D, MCF10A, BT20 cells): sustained
S6 phosphorylation following treatment (phospho-S6): rapidly recovered to untreated levels
Duration of inhibition of S6 phosphorylation by immunofluorescence (phospho-S6; SKBr3 cells, 1 and 24 h): sustained
Inhibition of S6 phosphorylation by immunofluorescence (phospho-S6; SKBr3 cells): inhibit S6 phosphorylation
Effect on cell number (breast cancer cell lines [3]; Hs578t cells, 48 h of treatment): strongly inhibited cell number
Loss of cell number (breast cancer cell lines [3]; eight cell lines, 1 μM, 24, 48 and 72 h): greatest ability to induce loss of cell number
Sub-G1 population (breast cancer cell lines [4]; BT474 (rapid), MCF10A and MDA-MB-468 (delayed), 1 μM, 24, 48 and 72 h): induced a large sub-G1 population
DNA content (breast cancer cell lines [4]; MDA-MB-231 cells, 1 μM, 24, 48 and 72 h): strong accumulation of cells with a 4n DNA content
Sub-G1 population (less than 2n DNA content) (breast cancer cell lines [4]): induced a significant sub-G1 population

Cc1ccccc1-n1c(Cn2cnc3c(N)ncnc32)nc2cccc(C)c2c1=O [IC87114]
Selectivity for 110δ vs. all other PI3K family members (110δ): > 100 fold

Cc1cc(C(C)Nc2ccccc2)c2oc(-c3ccncc3)cc(=O)c2c1 (stereo not shown) [TGX-286]
Inhibition of PKB/Akt phosphorylation [1]: able to inhibit the phosphorylation of PKB/Akt
Inhibition of PKB/Akt and S6 phosphorylation [2, 7]: ineffective
Inhibition of S6 phosphorylation by immunofluorescence (phospho-S6; SKBr3 cells): only a minimal inhibition
Effect on cell number (breast cancer cell lines [3]; BT549 cells): did not exhibit these responses to cell number
Effect on cell number (breast cancer cell lines [3]; [8]): dose-dependent reduction in cell number
Effect on cell number (breast cancer cell lines [3]; [9]): broadly unaffected
Effects on DNA content (breast cancer cell lines [4]; 1 μM, 24, 48 and 72 h): Neither PI-103, TGX-286 or PIK-108 showed strong effects
G1 arrest (breast cancer cell lines [5]; [10]): G1 arrest was uniquely observed

Oc1cccc(-c2nc(N3CCOCC3)c3oc4ncccc4c3n2)c1 [PI-103]
Increase in PKB phosphorylation induced by siRNA to PTEN [1]: abrogated
Inhibition of S6 phosphorylation (phospho-S6 (Ser-235,236); [12]): still sensitive
Inhibition of PKB/Akt and S6 phosphorylation [2]: equipotent; also recorded: more potent than PIK-75
S6 phosphorylation following treatment (phospho-S6): remained inhibited
Inhibition of S6 phosphorylation by immunofluorescence (phospho-S6; SKBr3 cells): inhibit S6 phosphorylation
Effect on cell number (breast cancer cell lines [3]; BT549 and Hs578t cells, 1 μM): resistant to cell number decreases
Effects on DNA content (breast cancer cell lines [4]; 1 μM, 24, 48 and 72 h): Neither PI-103, TGX-286 or PIK-108 showed strong effects
Sub-G1 population (less than 2n DNA content) (breast cancer cell lines [4]): did not induce such an effect
G1 arrest (breast cancer cell lines [5]; BT474 and MCF10A cells, 1 μM, nocodazole 70 ng/ml): induced a G1 arrest
G1 arrest (breast cancer cell lines [5]; MDA-MB-231 and MDA-MB-468 cells, 1 μM, nocodazole 70 ng/ml): not in MDA-MB-231 cells or in MDA-MB-468 cells
G1 arrest (breast cancer cell lines [5]; [11]): marked insensitivity

O=c1cc(N2CCOCC2)oc2c(-c3ccccc3)cccc12 [LY294002]
Inhibition of PI3K signaling ([2]; all cell lines examined): effective at inhibiting PI3K signaling in all cell lines examined
Toxicity when administered systemically in vivo ([6]; in vivo): toxic when administered systemically in vivo

COC[C@H]1OC(=O)c2coc3c2[C@@]1(C)C1=C(C3=O)[C@@H]2CCC(=O)[C@@]2(C)C[C@H]1OC(C)=O [wortmannin]
Toxicity when administered systemically in vivo [6]: toxic when administered systemically in vivo

Cc1ccc(-c2c(C(=O)CF)n(CCCO)c3ncnc(N)c23)cc1 [fmk]
Effect on cell cycle arrest (breast cancer cell lines [5]; MDA-MB-231 cells (Fig. 5C)): not sufficient to cause any effect on cell cycle arrest
